Key:
Type in all cases: functional
[1] = Growth inhibition of human TK10 cells assessed as cell growth at 10^-4 M incubated for 48 hrs by sulforhodamine B assay; conditions: TK-10, 48 h, read-out: Activity
[2] = Growth inhibition of human Hs 578T cells assessed as cell growth at 10^-4 M incubated for 48 hrs by sulforhodamine B assay; conditions: read-out: Activity
[3] = Growth inhibition of human COLO205 cells incubated for 48 hrs by sulforhodamine B assay; conditions: COLO 205, 48 h
Summary of the method: (§1)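 Cells seeded at 5,000–40,000/well according to doubling time and preincubated 24 h at 37 °C, 5% CO2. Time-zero plates were TCA-fixed. DMSO concentrate was diluted in medium with 50 µg/ml gentamicin to give five concentrations (10-fold or ½ log steps), then exposed 48 h. Cells were TCA-fixed, stained with 0.4% SRB and read at 515 nm. Percent growth was taken against time-zero and control; GI50, TGI and LC50 derived.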

[4] = Growth inhibition of human HCT116 cells incubated for 48 hrs by sulforhodamine B assay; conditions: HCT-116, 48 h; summary of the method: as §1
[5] = Growth inhibition of human SF268 cells incubated for 48 hrs by sulforhodamine B assay; conditions: SF-268, 48 h
Summary of the method: (§2)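 Cells were plated at 5,000–40,000 per well according to doubling time and preincubated 24 h at 37 °C in 5% CO2; time-zero plates were then TCA-fixed. Five concentrations (10-fold or ½-log dilutions, DMSO stock) were incubated 48 h. Cells were TCA-fixed, stained with 0.4% SRB and read at 515 nm. GI50 was taken where [(Ti−Tz)/(C−Tz)]×100 = 50.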

[6] = test system: Malme-3M; test: Growth inhibition of human MALME-3M cells incubated for 48 hrs by sulforhodamine B assay; summary of the method: as §2
[7] = Growth inhibition of human OVCAR8 cells assessed as cell growth at 10^-8 M incubated for 48 hrs by sulforhodamine B assay; conditions: OVCAR-8, 48 h, read-out: Activity
[8] = test system: NCI/ADR-RES; test: Growth inhibition of human NCI/ADR-RES cells assessed as cell growth at 10^-5 M incubated for 48 hrs by sulforhodamine B assay; conditions: read-out: Activity
[9] = test system: ACHN; test: Growth inhibition of human ACHN cells assessed as cell growth at 10^-8 M incubated for 48 hrs by sulforhodamine B assay; conditions: read-out: Activity
Summary of the method: (§3)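 Five-dose assay: five concentrations from 10-fold or ½-log serial dilutions. Cells are plated at 5,000–40,000 per well according to doubling time, grown 24 h, then exposed 48 h at 37 °C, 5% CO₂. Fixed with cold 50% TCA (final addition) for 60 min at 4 °C and stained with 0.4% SRB in 1% acetic acid. Bound dye is solubilized in 10 mM Tris base and read at 515 nm. GI₅₀ is where [(Ti−Tz)/(C−Tz)]×100 = 50, with a time-zero plate as Tz.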

[10] = Growth inhibition of human COLO205 cells assessed as cell growth at 10^-7 M incubated for 48 hrs by sulforhodamine B assay; conditions: COLO 205, 48 h, read-out: Activity; summary of the method: as §1
[11] = Growth inhibition of human PC3 cells assessed as cell growth at 10^-5 M incubated for 48 hrs by sulforhodamine B assay; conditions: PC-3, 48 h, read-out: Activity
[12] = Growth inhibition of human MOLT4 cells assessed as cell growth at 10^-4 M incubated for 48 hrs by sulforhodamine B assay; conditions: MOLT-4, 48 h, read-out: Activity
[13] = test system: NCI-H226; test: Growth inhibition of human NCI-H226 cells assessed as cell growth at 10^-4 M incubated for 48 hrs by sulforhodamine B assay; conditions: NCI-H226, 48 h, read-out: Activity
[14] = Growth inhibition of human LOXIMVI cells assessed as cell growth at 10^-7 M incubated for 48 hrs by sulforhodamine B assay; conditions: LOX IMVI, read-out: Activity
[15] = test system: Malme-3M; test: Growth inhibition of human MALME-3M cells assessed as cell growth at 10^-7 M incubated for 48 hrs by sulforhodamine B assay; conditions: read-out: Activity
[16] = test system: MDA-MB-435; test: Growth inhibition of human MDA-MB-435 cells assessed as cell growth at 10^-7 M incubated for 48 hrs by sulforhodamine B assay; conditions: MDA-MB-435, 48 h, read-out: Activity
[17] = test system: SK-MEL-2; test: Growth inhibition of human SK-MEL-2 cells assessed as cell growth at 10^-7 M incubated for 48 hrs by sulforhodamine B assay; conditions: SK-MEL-2, 48 h, read-out: Activity
[18] = Growth inhibition of human RXF393 cells assessed as cell growth at 10^-7 M incubated for 48 hrs by sulforhodamine B assay; conditions: RXF 393, 48 h, read-out: Activity
[19] = test system: A549; test: Growth inhibition of human A549/ATCC cells assessed as cell growth at 10^-6 M incubated for 48 hrs by sulforhodamine B assay; conditions: A549, 48 h, read-out: Activity; summary of the method: as §3
[20] = test system: NCI-H226; test: Growth inhibition of human NCI-H226 cells assessed as cell growth at 10^-6 M incubated for 48 hrs by sulforhodamine B assay; conditions: NCI-H226, 48 h, read-out: Activity
[21] = test system: MDA-MB-435; test: Growth inhibition of human MDA-MB-435 cells assessed as cell growth at 10^-6 M incubated for 48 hrs by sulforhodamine B assay; conditions: MDA-MB-435, 48 h, read-out: Activity
[22] = test system: SK-MEL-28; test: Growth inhibition of human SK-MEL-28 cells assessed as cell growth at 10^-6 M incubated for 48 hrs by sulforhodamine B assay; conditions: SK-MEL-28, 48 h, read-out: Activity
[23] = test system: SK-MEL-5; test: Growth inhibition of human SK-MEL-5 cells assessed as cell growth at 10^-6 M incubated for 48 hrs by sulforhodamine B assay; conditions: SK-MEL-5, 48 h, read-out: Activity
[24] = test system: ACHN; test: Growth inhibition of human ACHN cells assessed as cell growth at 10^-6 M incubated for 48 hrs by sulforhodamine B assay; conditions: read-out: Activity; summary of the method: as §3
[25] = Growth inhibition of human DU145 cells assessed as cell growth at 10^-6 M incubated for 48 hrs by sulforhodamine B assay; conditions: DU-145, 48 h, read-out: Activity; summary of the method: as §1
[26] = Growth inhibition of human HL-60(TB) cells assessed as cell growth at 10 uM incubated for 48 hrs by sulforhodamine B assay; conditions: HL-60, 48 h, read-out: Activity
[27] = Growth inhibition of human MOLT4 cells assessed as cell growth at 10 uM incubated for 48 hrs by sulforhodamine B assay; conditions: MOLT-4, 48 h, read-out: Activity
[28] = read-out: LC50 (the source's name)
[29] = read-out: pLC50 (the source's name) (converted)

With `Clc1ccc(-c2nc(Nc3ccc(-c4nc5ccccc5[nH]4)cc3)nc(N3CCOCC3)n2)cc1` the growth at 100 µM [1] was -67%, the growth at 100 µM [2] was -7% and the GI50 ([3]; read-out: GI50) was 0.305 µM. For the same compound, the TGI ([3]; read-out: TGI) was 1.07 µM, the GI50 ([3]; read-out: pGI50 (converted)) was 0.302 µM and the TGI ([3]; read-out: pTGI (converted)) was 1.07 µM. For the same compound, the GI50 ([4]; read-out: GI50) was 0.177 µM, the TGI ([4]; read-out: TGI) was 0.346 µM and the GI50 ([4]; read-out: pGI50 (converted)) was 0.178 µM. The TGI ([4]; read-out: pTGI (converted)) was 0.347 µM, the GI50 ([5]; read-out: GI50) was 0.311 µM and the TGI ([5]; read-out: TGI) was 1.08 µM. The GI50 ([5]; read-out: pGI50 (converted)) was 0.309 µM, the TGI ([5]; read-out: pTGI (converted)) was 1.07 µM and the GI50 ([6]; read-out: GI50) was 2.1 µM. The TGI ([6]; read-out: TGI) was 3.86 µM, the GI50 ([6]; read-out: pGI50 (converted)) was 2.09 µM and the TGI ([6]; read-out: pTGI (converted)) was 3.89 µM. The growth at 0.01 µM [7] was 104%, the growth at 10 µM [8] was -72% and the growth at 0.01 µM [9] was 95%. It also gave a growth at 0.1 µM [10] of 95%, a growth at 10 µM [11] of -89% and a growth at 100 µM [12] of -41%. It also gave a growth at 100 µM [13] of -25%, a growth at 0.1 µM [14] of 94% and a growth at 0.1 µM [15] of 101%. The growth at 0.1 µM [16] was 98%, the growth at 0.1 µM [17] was 92% and the growth at 0.1 µM [18] was 106%. For the same compound, the growth at 1 µM [19] was 40%, the growth at 1 µM [20] was 100% and the growth at 1 µM [21] was 36%. For the same compound, the growth at 1 µM [22] was 84%, the growth at 1 µM [23] was 93% and the growth at 1 µM [24] was 53%. For the same compound, the growth at 1 µM [25] was 26%, the growth at 10 µM [26] was -81.4% and the growth at 10 µM [27] was -91.6%.

`c1ccc2[nH]c(-c3ccc(Nc4nc(N5CCCCC5)nc(N5CCOCC5)n4)cc3)nc2c1` showed a growth at 100 µM [1] of -32%, a growth at 100 µM [2] of -12% and a GI50 ([3]; read-out: GI50) of 1.86 µM. For the same compound, the LC50 ([3]; read-out: LC50) was 8.27 µM, the TGI ([3]; read-out: TGI) was 3.92 µM and the GI50 ([3]; read-out: pGI50 (converted)) was 1.86 µM. It also gave an LC50 ([3]; read-out: pLC50 (converted)) of 8.32 µM, a TGI ([3]; read-out: pTGI (converted)) of 3.89 µM and a GI50 ([4]; read-out: GI50) of 1.91 µM. For the same compound, the CC50 [4, 28] was 7.88 µM, the TGI ([4]; read-out: TGI) was 3.87 µM and the GI50 ([4]; read-out: pGI50 (converted)) was 1.91 µM. The CC50 [4, 29] was 7.94 µM, the TGI ([4]; read-out: pTGI (converted)) was 3.89 µM and the GI50 ([5]; read-out: GI50) was 3.21 µM. For the same compound, the CC50 [5, 28] was > 100 µM, the TGI ([5]; read-out: TGI) was 20.1 µM and the GI50 ([5]; read-out: pGI50 (converted)) was 3.24 µM. The CC50 [5, 29] was > 100 µM, the TGI ([5]; read-out: pTGI (converted)) was 20 µM and the GI50 ([6]; read-out: GI50) was 1.87 µM. The CC50 [6, 28] was 6.81 µM, the TGI ([6]; read-out: TGI) was 3.57 µM and the GI50 ([6]; read-out: pGI50 (converted)) was 1.86 µM. The CC50 [6, 29] was 6.76 µM, the TGI ([6]; read-out: pTGI (converted)) was 3.55 µM and the growth at 0.01 µM [7] was 96%. It also gave a growth at 10 µM [8] of 28%, a growth at 0.01 µM [9] of 101% and a growth at 0.1 µM [10] of 104%. The growth at 10 µM [11] was -4%, the growth at 100 µM [12] was -34% and the growth at 100 µM [13] was -36%. For the same compound, the growth at 0.1 µM [14] was 95%, the growth at 0.1 µM [15] was 85% and the growth at 0.1 µM [16] was 95%. For the same compound, the growth at 0.1 µM [17] was 102%, the growth at 0.1 µM [18] was 91% and the growth at 1 µM [19] was 101%. It also gave a growth at 1 µM [20] of 89%, a growth at 1 µM [21] of 95% and a growth at 1 µM [22] of 87%. It also gave a growth at 1 µM [23] of 97%, a growth at 1 µM [24] of 90% and a growth at 1 µM [25] of 96%. The growth at 10 µM [26] was -22.7% and the growth at 10 µM [27] was 13.7%.

Reference: ChEMBL document CHEMBL3808334, “Synthesis and in vitro evaluation of novel triazine analogues as anticancer agents and their interaction studies with bovine serum albumin” (Eur J Med Chem, 2016)
